From the M2OR odorant receptor database

Columns and labels:
Conditions in all cases: stereoisomer not certain
OR4C16 (Homo sapiens) = OR4C16 (Homo sapiens) (UniProt Q8NGL9)
Procedure, shortened: (§1)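 Each entry records the cell line, G-protein, co-transfected protein and tags used. Methods varied with the source, often transient luciferase assays in mammalian cell lines. A receptor–molecule pair is called responsive (active) if the original authors judged its signal statistically different from baseline and non-responsive (inactive) otherwise.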

OR4C3 (Homo sapiens) = OR4C3 (Homo sapiens) (UniProt Q8NH37)
Procedure, shortened: as §1

OR4C45 (Homo sapiens) [1] = molecular target: OR4C45 (Homo sapiens) (UniProt A6NMZ5)
Procedure, shortened: as §1

OR4C46 (Homo sapiens) = OR4C46 (Homo sapiens) (UniProt A6NHA9)
Procedure, shortened: as §1

OR4C5 (Homo sapiens) = OR4C5 (Homo sapiens) (UniProt Q8NGB2)
Procedure, shortened: as §1

OR4C6 (Homo sapiens) = OR4C6 (Homo sapiens) (UniProt Q8NH72)
Procedure, shortened: as §1

OR4D1 (Homo sapiens) = OR4D1 (Homo sapiens) (UniProt Q15615)
Procedure, shortened: as §1

OR4D10 (Homo sapiens) = OR4D10 (Homo sapiens) (UniProt Q8NGI6)
Procedure, shortened: as §1

OR4D11 (Homo sapiens) = OR4D11 (Homo sapiens) (UniProt Q8NGI4)
Procedure, shortened: as §1

OR4D2 (Homo sapiens) = OR4D2 (Homo sapiens) (UniProt P58180)
Procedure, shortened: as §1

OR4D5 (Homo sapiens) = OR4D5 (Homo sapiens) (UniProt Q8NGN0)
Procedure, shortened: as §1

OR4C3 = system: OR4C3
Procedure, shortened: as §1

OR4C45 (Homo sapiens) [2] = molecular target: OR4C45 (Homo sapiens) (UniProt A6NMZ5); remark: listed apart in the source
Procedure, shortened: as §1
Target sequence in this assay (A6NMZ5 whole entry): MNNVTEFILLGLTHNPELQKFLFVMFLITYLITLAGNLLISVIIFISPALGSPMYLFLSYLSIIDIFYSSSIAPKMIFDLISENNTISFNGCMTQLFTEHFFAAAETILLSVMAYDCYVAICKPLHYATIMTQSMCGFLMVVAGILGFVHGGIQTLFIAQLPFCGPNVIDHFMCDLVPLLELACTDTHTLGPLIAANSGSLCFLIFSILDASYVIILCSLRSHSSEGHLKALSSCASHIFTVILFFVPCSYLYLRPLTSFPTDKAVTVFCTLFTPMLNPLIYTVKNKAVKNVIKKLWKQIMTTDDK

OR4CB P8T = system: OR4CB P8T
Procedure, shortened: as §1

OR4CC = system: OR4CC
Procedure, shortened: as §1

OR4CD V133I = system: OR4CD V133I
Procedure, shortened: as §1

OR4CF = system: OR4CF
Procedure, shortened: as §1

OR4CG T76A = system: OR4CG T76A
Procedure, shortened: as §1

OR4D1 = system: OR4D1
Procedure, shortened: as §1

OR4D2 = system: OR4D2
Procedure, shortened: as §1

Measured: odorant receptor agonist call

Sequence of OR4D11 (Homo sapiens) (Q8NGI4 whole entry): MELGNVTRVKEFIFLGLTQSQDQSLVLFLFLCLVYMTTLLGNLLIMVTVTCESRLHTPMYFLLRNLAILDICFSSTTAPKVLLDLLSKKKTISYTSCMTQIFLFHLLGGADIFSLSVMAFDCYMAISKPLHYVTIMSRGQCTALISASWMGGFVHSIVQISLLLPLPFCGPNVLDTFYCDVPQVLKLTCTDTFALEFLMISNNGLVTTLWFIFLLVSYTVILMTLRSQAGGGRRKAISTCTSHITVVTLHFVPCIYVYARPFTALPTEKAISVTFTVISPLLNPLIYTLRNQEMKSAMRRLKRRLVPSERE
Sequence of OR4D10 (Homo sapiens) (Q8NGI6 whole entry): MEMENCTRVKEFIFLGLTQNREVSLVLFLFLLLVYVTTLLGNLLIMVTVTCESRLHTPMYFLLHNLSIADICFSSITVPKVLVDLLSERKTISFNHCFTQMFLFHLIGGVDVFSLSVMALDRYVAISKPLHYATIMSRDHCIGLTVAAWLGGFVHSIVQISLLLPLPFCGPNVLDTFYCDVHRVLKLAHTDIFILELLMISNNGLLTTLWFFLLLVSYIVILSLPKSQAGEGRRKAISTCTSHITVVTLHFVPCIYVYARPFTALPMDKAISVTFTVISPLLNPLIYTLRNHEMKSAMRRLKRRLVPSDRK
Sequence of OR4C5 (Homo sapiens) (Q8NGB2 whole entry): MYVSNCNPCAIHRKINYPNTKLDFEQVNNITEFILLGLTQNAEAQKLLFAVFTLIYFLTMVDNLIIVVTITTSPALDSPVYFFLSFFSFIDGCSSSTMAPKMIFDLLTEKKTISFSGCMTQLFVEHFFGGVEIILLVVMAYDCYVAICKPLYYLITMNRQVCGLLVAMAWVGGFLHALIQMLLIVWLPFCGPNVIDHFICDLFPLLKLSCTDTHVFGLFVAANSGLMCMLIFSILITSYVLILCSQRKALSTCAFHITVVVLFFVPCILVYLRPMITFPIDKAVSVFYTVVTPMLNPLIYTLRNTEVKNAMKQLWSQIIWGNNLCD
Sequence of OR4C6 (Homo sapiens) (Q8NH72 whole entry): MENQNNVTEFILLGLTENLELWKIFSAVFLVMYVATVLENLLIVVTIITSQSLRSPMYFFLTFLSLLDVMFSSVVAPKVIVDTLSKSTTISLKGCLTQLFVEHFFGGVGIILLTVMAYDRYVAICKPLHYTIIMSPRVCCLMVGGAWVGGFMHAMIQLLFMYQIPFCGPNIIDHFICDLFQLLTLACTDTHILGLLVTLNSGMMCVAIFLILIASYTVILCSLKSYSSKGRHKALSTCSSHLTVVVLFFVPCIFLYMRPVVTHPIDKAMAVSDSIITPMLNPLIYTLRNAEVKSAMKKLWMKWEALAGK
Sequence of OR4C46 (Homo sapiens) (A6NHA9 whole entry): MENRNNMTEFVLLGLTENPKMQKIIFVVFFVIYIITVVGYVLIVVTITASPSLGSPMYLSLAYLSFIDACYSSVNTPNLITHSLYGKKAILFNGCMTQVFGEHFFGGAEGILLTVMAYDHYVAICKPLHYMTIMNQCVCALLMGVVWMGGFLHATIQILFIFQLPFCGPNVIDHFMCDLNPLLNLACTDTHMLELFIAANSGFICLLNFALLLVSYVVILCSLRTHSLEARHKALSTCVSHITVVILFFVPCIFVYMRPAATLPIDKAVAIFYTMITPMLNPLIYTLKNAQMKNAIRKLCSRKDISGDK
Sequence of OR4C16 (Homo sapiens) (Q8NGL9 whole entry): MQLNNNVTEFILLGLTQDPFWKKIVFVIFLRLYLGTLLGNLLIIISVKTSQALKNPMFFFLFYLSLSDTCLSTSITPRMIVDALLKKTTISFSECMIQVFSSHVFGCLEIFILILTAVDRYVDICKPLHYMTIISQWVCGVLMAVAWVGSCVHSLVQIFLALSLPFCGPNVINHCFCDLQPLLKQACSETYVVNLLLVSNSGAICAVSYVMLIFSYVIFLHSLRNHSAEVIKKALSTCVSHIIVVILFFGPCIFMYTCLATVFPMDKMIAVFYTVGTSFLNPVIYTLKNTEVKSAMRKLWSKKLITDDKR
Sequence of OR4D2 (Homo sapiens) (P58180 whole entry): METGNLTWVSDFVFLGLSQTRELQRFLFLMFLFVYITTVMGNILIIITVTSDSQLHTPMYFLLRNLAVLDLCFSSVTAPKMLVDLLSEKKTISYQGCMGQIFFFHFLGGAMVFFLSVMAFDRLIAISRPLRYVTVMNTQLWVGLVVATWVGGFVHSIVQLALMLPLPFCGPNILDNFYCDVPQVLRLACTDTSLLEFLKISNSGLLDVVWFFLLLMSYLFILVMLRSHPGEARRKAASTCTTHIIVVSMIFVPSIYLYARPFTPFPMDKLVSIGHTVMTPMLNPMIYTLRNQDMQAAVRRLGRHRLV
Sequence of OR4D1 (Homo sapiens) (Q15615 whole entry): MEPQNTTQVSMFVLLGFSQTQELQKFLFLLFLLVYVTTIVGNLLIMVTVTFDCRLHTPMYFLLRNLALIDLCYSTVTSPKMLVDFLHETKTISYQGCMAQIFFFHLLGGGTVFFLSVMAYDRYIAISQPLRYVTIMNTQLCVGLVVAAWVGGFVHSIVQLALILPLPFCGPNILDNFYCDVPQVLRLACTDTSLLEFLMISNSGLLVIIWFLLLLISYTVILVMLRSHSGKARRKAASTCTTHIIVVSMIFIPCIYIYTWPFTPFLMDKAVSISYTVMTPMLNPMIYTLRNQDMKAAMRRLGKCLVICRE
Sequence of OR4D5 (Homo sapiens) (Q8NGN0 whole entry): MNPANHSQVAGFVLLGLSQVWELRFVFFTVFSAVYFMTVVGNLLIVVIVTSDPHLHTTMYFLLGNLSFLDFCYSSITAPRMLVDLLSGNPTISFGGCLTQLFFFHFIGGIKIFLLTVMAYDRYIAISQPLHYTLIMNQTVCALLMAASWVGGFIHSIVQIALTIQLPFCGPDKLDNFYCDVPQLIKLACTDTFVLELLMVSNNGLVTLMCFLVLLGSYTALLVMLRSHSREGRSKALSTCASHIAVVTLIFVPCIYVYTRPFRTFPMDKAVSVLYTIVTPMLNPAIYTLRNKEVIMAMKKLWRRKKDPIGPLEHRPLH
Sequence of OR4D2 (as listed by the source): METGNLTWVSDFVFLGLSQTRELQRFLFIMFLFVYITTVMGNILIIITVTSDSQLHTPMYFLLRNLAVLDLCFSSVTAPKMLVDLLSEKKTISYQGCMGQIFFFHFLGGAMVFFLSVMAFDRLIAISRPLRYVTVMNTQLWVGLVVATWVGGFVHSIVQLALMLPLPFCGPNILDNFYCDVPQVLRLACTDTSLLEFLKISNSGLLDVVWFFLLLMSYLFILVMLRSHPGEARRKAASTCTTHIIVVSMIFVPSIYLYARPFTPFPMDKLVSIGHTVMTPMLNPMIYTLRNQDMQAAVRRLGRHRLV
Sequence of OR4CB P8T (as listed by the source): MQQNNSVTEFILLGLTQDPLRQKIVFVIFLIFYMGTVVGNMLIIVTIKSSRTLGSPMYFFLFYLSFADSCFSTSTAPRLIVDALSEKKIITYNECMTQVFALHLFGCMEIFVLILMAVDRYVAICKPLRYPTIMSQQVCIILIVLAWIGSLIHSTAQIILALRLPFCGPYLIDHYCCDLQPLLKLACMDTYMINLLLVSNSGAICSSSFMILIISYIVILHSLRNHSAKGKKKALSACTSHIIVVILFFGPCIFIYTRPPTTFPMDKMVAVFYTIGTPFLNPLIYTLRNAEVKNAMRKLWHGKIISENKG
Sequence of OR4CG T76A (as listed by the source, stated change not applied): as the sequence (Q8NGL9 whole entry) above, with T76A counted along it
Sequence of OR4C3 (Homo sapiens) (Q8NH37 whole entry): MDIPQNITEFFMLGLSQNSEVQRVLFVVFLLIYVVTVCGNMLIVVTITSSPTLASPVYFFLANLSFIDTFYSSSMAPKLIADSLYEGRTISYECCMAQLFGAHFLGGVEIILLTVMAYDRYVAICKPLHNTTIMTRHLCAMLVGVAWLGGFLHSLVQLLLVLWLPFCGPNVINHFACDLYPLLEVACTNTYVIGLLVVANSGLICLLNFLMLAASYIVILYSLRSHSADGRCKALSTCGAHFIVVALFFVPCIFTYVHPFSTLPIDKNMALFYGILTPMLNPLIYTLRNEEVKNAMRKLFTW
Sequence of OR4CD V133I (as listed by the source, stated change not applied): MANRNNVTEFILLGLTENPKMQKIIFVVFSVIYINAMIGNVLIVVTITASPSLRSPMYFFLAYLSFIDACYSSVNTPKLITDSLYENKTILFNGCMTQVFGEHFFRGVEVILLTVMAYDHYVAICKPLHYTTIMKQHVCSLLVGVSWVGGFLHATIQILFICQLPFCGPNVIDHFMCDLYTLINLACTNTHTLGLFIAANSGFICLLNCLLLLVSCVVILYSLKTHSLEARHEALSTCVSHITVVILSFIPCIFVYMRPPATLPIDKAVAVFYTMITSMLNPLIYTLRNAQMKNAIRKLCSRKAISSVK
Sequence of OR4C3 (as listed by the source): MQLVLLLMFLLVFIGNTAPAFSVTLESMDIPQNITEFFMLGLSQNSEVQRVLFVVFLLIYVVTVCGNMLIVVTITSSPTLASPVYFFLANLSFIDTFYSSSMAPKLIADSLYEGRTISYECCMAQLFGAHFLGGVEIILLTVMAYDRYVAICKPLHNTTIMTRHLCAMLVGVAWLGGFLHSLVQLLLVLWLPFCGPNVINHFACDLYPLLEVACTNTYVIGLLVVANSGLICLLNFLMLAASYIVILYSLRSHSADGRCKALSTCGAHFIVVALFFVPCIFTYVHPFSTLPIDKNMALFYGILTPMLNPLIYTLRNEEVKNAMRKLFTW

Cc1c([N+](=O)[O-])c(C)c([N+](=O)[O-])c(C(C)(C)C)c1[N+](=O)[O-]
inactive: OR4C16 (Homo sapiens) | OR4C3 (Homo sapiens) | OR4C45 (Homo sapiens) [1] | OR4C46 (Homo sapiens) | OR4C5 (Homo sapiens) | OR4C6 (Homo sapiens) | OR4D1 (Homo sapiens) | OR4D10 (Homo sapiens) | OR4D11 (Homo sapiens) | OR4D2 (Homo sapiens) | OR4D5 (Homo sapiens)

C=CCOC(=O)Cc1ccccc1
not listed: OR4C3 (Homo sapiens) | OR4C45 (Homo sapiens) [1]
inactive: all other assays above
